From ChEMBL document CHEMBL1136489 (Bioorg Med Chem Lett, 2003)

Experiments:
Type in all cases: protein-complex assay
[1] = target: Geranylgeranyl transferase type I (Homo sapiens, UniProt P49354+P53609); assay: In vitro inhibition of Geranylgeranyl protein transferase I
Procedure, shortened: (§1)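 Cell-free enzyme inhibition assay, run as previously described with modifications.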

[2] = target: Protein farnesyltransferase (Homo sapiens, UniProt P49354+P49356); assay: In vitro inhibition of farnesyl protein transferase; procedure, shortened: as §1
[3] = target: Protein farnesyl/geranylgeranyl transferase (Homo sapiens) (UniProt P49354+P49356+P53609); assay: Selectivity for Geranylgeranyl protein transferase I compared to farnesyl protein transferase

Row | SMILES | IC50 [1] | IC50 [2] | Selectivity [3]
1 | CCC(C(=O)NC/C=C(\C)CC/C=C(\C)CC/C=C(\C)CCC=C(C)C)P(=O)(O)O (stereo unspecified) | 566 nM | > 10000 nM | > 18
2 | CC(C)=CCC/C(C)=C/CC/C(C)=C/CC/C(C)=C/CNC(=O)C(C)P(=O)(O)O (stereo unspecified) | 111 nM | > 10000 nM | > 90
3 | CC(C)=CCC/C(C)=C/CC/C(C)=C/CC/C(C)=C/CONC(=O)C(C)P(=O)(O)O (stereo unspecified) | 151 nM | > 10000 nM | > 66

The remaining compounds from weak to strong by IC50 [1], led by results:

Row | IC50 [1] | IC50 [2] | Selectivity [3] | SMILES
4 | 275 nM | 5000 nM | 18 | CC(C)=CCC/C(C)=C/CC/C(C)=C/CC/C(C)=C/CNC(=O)CP(=O)(O)O
5 | 146 nM | > 10000 nM | > 68 | CCC(C(=O)NOC/C=C(\C)CC/C=C(\C)CC/C=C(\C)CCC=C(C)C)P(=O)(O)O (stereo unspecified)
6 | 66 nM |  |  | CC(C)=CCC/C(C)=C/CC/C(C)=C/CC/C(C)=C/CONC(=O)CP(=O)(O)O
